Assay results from publication PMC6035748 (Journal of biomedical materials research. Part A, 2018).
Ends that are not written are not given here.

What was measured:
[1] = test system: MDA-MB-231 tumors; assay: Biodistribution in orthotopic MDA-MB-231 xenograft mouse model; type: in vivo; conditions: AXT050-IRD800 intravenous, organs harvested 24 h post injection
[2] = molecular target: integrin αvβ3 (Homo sapiens, UniProt P05106+P06756); assay: Bio-layer interferometry; type: binding
Procedure, shortened: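 Biotinylated test peptide, 25 μM stock in 5% DMSO/95% water, diluted 100-fold in 0.05% Tween 20 in 1X PBS. The peptide was loaded onto streptavidin biosensors for 300 s, with 60 s buffer-only steps on either side. Association ran 600 s against human recombinant integrin αvβ3 at 10–300 nM in the same buffer. kon and koff were fitted to a single-binding-site association model.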

integrin αvβ3, sequence (P06756 31-992 limits assumed): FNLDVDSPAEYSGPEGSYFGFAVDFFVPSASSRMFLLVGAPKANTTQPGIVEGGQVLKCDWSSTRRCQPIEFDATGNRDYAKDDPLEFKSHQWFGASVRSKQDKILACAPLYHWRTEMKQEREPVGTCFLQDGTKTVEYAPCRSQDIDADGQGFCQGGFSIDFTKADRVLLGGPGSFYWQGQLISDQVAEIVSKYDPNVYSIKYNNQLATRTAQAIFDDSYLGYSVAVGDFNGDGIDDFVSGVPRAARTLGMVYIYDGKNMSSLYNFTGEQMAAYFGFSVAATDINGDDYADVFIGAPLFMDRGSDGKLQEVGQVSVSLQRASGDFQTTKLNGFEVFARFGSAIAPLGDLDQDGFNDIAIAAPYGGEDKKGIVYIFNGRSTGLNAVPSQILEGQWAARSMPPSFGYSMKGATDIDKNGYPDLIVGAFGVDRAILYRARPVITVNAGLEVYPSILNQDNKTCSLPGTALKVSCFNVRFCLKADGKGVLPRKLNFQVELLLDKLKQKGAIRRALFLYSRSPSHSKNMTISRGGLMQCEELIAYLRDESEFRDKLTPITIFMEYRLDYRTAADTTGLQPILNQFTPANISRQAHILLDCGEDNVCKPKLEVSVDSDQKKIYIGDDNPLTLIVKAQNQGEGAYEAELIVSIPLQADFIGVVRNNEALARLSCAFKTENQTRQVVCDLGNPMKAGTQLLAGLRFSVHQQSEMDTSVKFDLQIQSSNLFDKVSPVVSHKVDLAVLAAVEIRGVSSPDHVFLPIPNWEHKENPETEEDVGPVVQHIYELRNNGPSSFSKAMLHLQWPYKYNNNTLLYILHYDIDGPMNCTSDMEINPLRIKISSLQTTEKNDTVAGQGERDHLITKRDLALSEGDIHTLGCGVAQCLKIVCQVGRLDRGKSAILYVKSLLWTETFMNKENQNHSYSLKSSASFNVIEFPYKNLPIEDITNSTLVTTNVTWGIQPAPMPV
integrin αvβ3, sequence (P05106 27-718 limits assumed): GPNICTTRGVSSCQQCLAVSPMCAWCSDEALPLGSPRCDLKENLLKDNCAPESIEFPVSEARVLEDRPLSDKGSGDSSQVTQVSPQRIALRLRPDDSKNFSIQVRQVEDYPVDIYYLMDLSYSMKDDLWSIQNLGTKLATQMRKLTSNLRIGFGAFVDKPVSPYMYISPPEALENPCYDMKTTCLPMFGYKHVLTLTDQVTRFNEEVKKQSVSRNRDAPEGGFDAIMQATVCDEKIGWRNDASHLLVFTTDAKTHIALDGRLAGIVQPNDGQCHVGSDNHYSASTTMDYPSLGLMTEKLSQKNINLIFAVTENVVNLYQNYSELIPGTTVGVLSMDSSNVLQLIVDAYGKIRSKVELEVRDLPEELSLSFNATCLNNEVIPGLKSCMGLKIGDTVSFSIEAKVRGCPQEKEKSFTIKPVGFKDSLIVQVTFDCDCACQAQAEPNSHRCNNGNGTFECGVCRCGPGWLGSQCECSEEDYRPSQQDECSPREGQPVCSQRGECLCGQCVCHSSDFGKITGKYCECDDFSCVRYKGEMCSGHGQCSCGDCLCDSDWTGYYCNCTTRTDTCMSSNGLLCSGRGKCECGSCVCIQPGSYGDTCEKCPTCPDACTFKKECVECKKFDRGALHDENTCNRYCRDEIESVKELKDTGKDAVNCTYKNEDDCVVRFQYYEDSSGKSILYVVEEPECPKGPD

koff [2]: 0.0032 s⁻¹
Sequence: LRRFSTAPFAFIDINDVINF [AXT050]
organ with highest detection / main route of clearance [1]: highest level of its detection in the kidneys
